Six molecules from ChEMBL document CHEMBL2429813, “Phomapyrrolidones A-C, antitubercular alkaloids from the endophytic fungus Phoma sp. NRRL 46751” (J Nat Prod, 2013) can be followed below.

Structures are written as SMILES. In brackets after ≈: the same amount, converted by molar mass. Activity calls are given as the source filed them. No cut-off for these calls is given here. A value given as a limit tells only on which side of the number the result lay.

Assay [1] relates to MDA-MB-231. Kind of assay: Cytotoxicity against human MDA-MB-231 cells at 5 uM after 72 hrs by Alamar blue assay. Format: functional, cell-based. Put shortly: (§1)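 The human cancer cell panel was assayed by resazurin (alamarBlue) read-out, with 5.0 μM as the highest concentration tested and doxorubicin as the positive control. The procedure follows an earlier report.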
For orientation: The colour change of resazurin is a common sign of viable cells or microbes.

In assay [2] the test system is NCI-H460. In words: Cytotoxicity against human NCI-H460 cells at 5 uM after 72 hrs by Alamar blue assay. Format: functional, cell-based. Put shortly:
as §1

For assay [3], the system named is Mycobacterium tuberculosis. In words: Antitubecular activity against Mycobacterium tuberculosis […] assessed as growth inhibition after 4 days by microplate Alamar blue assay. To be noted: 96 h. It counts as functional. The gist of the method: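 Replicating M. tuberculosis […] cultures in microplate alamar blue (resazurin) format. MIC was read out and reported in μg/mL, with μM in parentheses. Rifampin and isonicotinylhydrazine served as positive controls.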

Assay [4] concerns MCF7. In words: Cytotoxicity against human MCF7 cells at 5 uM after 72 hrs by Alamar blue assay. Format: functional, cell-based. Put shortly: as §1
Assay [5] relates to PC-3M. Kind of assay: Cytotoxicity against human PC3M cells at 5 uM after 72 hrs by Alamar blue assay. It counts as functional, cell-based. The gist of the method: as §1
In assay [6] the test system is SF-268. In words: Cytotoxicity against human SF268 cells at 5 uM after 72 hrs by Alamar blue assay. Format: functional, cell-based. Put shortly: as §1
The subject of assay [7] is Vero. In words: Cytotoxicity against African green monkey Vero cells after 72 hrs by MTS-PMS assay. Format: cell-based. To be noted: Chlorocebus sabaeus. Put shortly:
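Vero cells were assayed by MTS-PMS colorimetric read-out, with rifampin as the positive control. The procedure follows an earlier report. Values are given as IC50.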

For assay [8], the system named is Mycobacterium tuberculosis. In words: Antitubecular activity against Mycobacterium tuberculosis […] assessed as growth inhibition by low oxygen recovery assay. It counts as functional. The gist of the method:
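Non-replicating M. tuberculosis […] under low-oxygen conditions, with growth assessed on recovery (LORA). Endpoint was MIC, in μg/mL with μM in parentheses. Rifampin and isonicotinylhydrazine were the positive controls.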

For orientation: MIC means the lowest concentration found to suppress growth. In general, IC50 refers to the concentration needed to halve the response being measured. `CC1=C[C@@]2(C)C(=C(C)[C@H]3[C@H]4C[C@@H](C)C[C@@H](C)[C@@H]4[C@@H]4Oc5ccc(cc5)C[C@@H]5C(=O)NC(=O)[C@H]5C(=O)[C@H]2[C@H]43)[C@H]1C`: the result in assay [1], in assay [2], in assay [4], in assay [5] and in assay [6] was inactive. For the same molecule, the values for the MIC in assay [3] and in assay [8] were 20.1 µg/mL (≈ 38.1 µM) and 41.1 µg/mL (≈ 77.9 µM), respectively. For the same molecule, in assay [7], the IC50 came out at 33.6 µM.
For `CC1=C[C@@]2(C)C(=C(C)[C@H]3[C@H]4C[C@@H](C)C[C@@H](C)[C@@H]4[C@@H]4Oc5ccc(cc5)CC5(O)NC(=O)C6(O[C@H]56)C(=O)[C@H]2[C@H]43)[C@H]1C` (some centres not stated), the outcome in assay [1], in assay [2], in assay [4], in assay [5] and in assay [6] was inactive. In addition, the MIC in assay [3] is 5.2 µg/mL (≈ 9.56 µM); in assay [8], 13.4 µg/mL (≈ 24.6 µM). The molecule also returned an IC50 in assay [7] of 35.7 µM.
On to `CC1=C[C@@]2(C)C(=C(C)[C@H]3[C@H]4C[C@@H](C)C[C@@H](C)[C@@H]4[C@@H]4Oc5ccc(cc5)C[C@H]5C(=O)NC(=O)[C@@H]5C(=O)[C@H]2[C@H]43)[C@H]1C`, for which the outcome in assay [1], in assay [2], in assay [4], in assay [5] and in assay [6] was inactive. The MIC was determined as 5.9 µg/mL (≈ 11.2 µM) in assay [3] and 15.4 µg/mL (≈ 29.2 µM) in assay [8]. This molecule returned an IC50 in assay [7] of 32.4 µM.
As for `CO[C@H]1/C=C/O[C@@]2(C)Oc3c(C)c(O)c4c(O)c(c(/C=N/N5CCN(C)CC5)c(O)c4c3C2=O)NC(=O)/C(C)=C\C=C\[C@H](C)[C@H](O)[C@@H](C)[C@@H](O)[C@@H](C)[C@H](OC(C)=O)[C@@H]1C` [RIFAMPIN], the MIC in assay [3] was determined as 0.07 µg/mL (≈ 0.0851 µM); in assay [8], 0.1 µg/mL (≈ 0.122 µM). In assay [7], this molecule came in with an IC50 of 132 µM.
Consider `NNC(=O)c1ccncc1` [ISONIAZID], for which the figures for the MIC in assay [3] and in assay [8] were 0.03 µg/mL (≈ 0.219 µM) and above 17.5 µg/mL, respectively.
Consider `CC1=C[C@@]2(C)C(=C(C)[C@H]3[C@H]4C[C@@H](C)C[C@@H](C)[C@@H]4[C@@H]4Oc5ccc(cc5)C[C@@H]5C(=O)N(C)C(=O)[C@H]5C(=O)[C@H]2[C@H]43)[C@H]1C`, for which the result in assay [1], in assay [2], in assay [4], in assay [5] and in assay [6] was inactive. Besides, the MIC in assay [3] and in assay [8] was above 100 µg/mL each time. In addition, in assay [7], half-maximal inhibition (IC50) required 145 µM.
